# Source: PubChem (several laboratories)
# Efflux pump mplx – blocks antifungal efflux pumps in multiplex yeast assay | S. cerevisiae Candida pump triplex, Nile Red efflux | inhibition, % at 10 µM | actives 0.44% (n = 330,000) | AID 485275;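 active = plate passing quality check with inhibition over a set limit, or well fluorescence over plate mean plus 4 SD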;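 note: Nile Red retained in pooled yeast measured as flow cytometry median fluorescence; 0% = buffer negative control and 100% = Enniatin B positive control; higher means more Nile Red kept so more efflux inhibition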
# GalR3 antag – antagonists of human GalR3 | AID 651719 | O60755 | HEK293 GalR3-CNG cAMP membrane potential fluorescence; galR3 body fused to GalR1 C-terminus | actives 0.44% (n = 360,000) | inhibition, % at 3 µM;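 active = inhibition above the screen-wide average plus 3 SD, cut at about 13% in these data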;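 note: forskolin and galanin both at EC90 stimulate the cells; cAMP rise reported by CNG channel membrane potential dye signal; 0% = forskolin plus galanin with DMSO and 100% = forskolin alone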
# Target sequence (O60755 1-299 limits assumed): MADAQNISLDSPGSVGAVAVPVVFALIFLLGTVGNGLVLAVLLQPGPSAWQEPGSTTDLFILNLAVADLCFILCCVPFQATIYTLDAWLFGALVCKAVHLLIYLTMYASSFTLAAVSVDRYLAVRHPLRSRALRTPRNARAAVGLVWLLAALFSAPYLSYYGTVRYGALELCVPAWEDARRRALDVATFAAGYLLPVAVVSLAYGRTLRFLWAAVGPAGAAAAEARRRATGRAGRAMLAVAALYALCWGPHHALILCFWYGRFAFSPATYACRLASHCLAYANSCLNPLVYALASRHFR
# MC4R barr agon – activates human MC4R beta-arrestin recruitment | activation, % at 8.9 µM | P32245 | actives 0.98% (n = 360,000) | U2OS MC4R beta-arrestin complementation, luminescence; percent of melanotan II response, DMSO zero;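 active = activation above a per-plate cutoff, the mean activation of sample wells on that plate plus 3 SD, cut at about 8% in these data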
# MC4R antagonist – blocks human MC4R cAMP signaling | P32245 | MC4R-expressing cells, MTII-stimulated cAMP, LANCE TR-FRET | inhibition, % at 6.5 µM | actives 0.48% (n = 360,000) | AID 540295;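 active = inhibition above its plate's cutoff, the mean of tested wells on that plate plus 3 SD, cut at about 29% in these data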;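 note: 0% = Melanotan II alone and 100% = Melanotan II plus saturating MCL0020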
#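 Material: human MC4R-expressing U2OS cells. Probe or stimulus: Melanotan II challenge. Dosing: 6.5 µM single dose. Times: 30-min compound, 1-h challenge, 1-h detection, room temperature. Technique: TR-FRET with Eu-cAMP and labeled anti-cAMP, 671 nm. Replication: singlicate.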
# H9c2 TAG inh – reduces triacylglycerol accumulation in H9c2 cells. Nile Red lipid (TAG) fluorescence; cells loaded with 200 µM oleic acid. inhibition, % at 12.5 µM. actives 0.66% (n = 230,000);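 active = pattern-corrected inhibition of lipid staining of at least 50% with the nuclear-stain viability signal not falling by more than 50%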;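 note: 0% = DMSO wells and 100% = triacsin C control wells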
# Calb FLC – C. albicans growth modulation with fluconazole; growth inhibition, % (concentration not given with the values); actives 0.57% (n = 300,000); C. albicans CaCi-2 (fluconazole-resistant clinical isolate) + fluconazole, Alamar Blue growth, 48 h;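 active = growth inhibition above about 58% in most replicates, limit read from the data, passing the limit was not always enough; inconclusive = exactly half the replicates above a set limit; inactive = most replicates below a set limit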;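 note: all wells also contain fluconazole at 8 µg/ml as a sub-toxic cotreatment; 0% = median of DMSO wells and 100% = median of geldanamycin control wells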
# * hit, by the source's call; ? = inconclusive; / = no result shown. The list is not random: actives were taken first. Their share in the collection is about 2.9%.
SMILES,Efflux pump mplx,GalR3 antag,MC4R barr agon,MC4R antagonist,H9c2 TAG inh,Calb FLC
CCNC(=O)CC1C(=O)N(C)C(=S)N1NC(=O)c1ccc(Cl)cc1 (configuration not stated),-0.1,-3.0,0.4,4.7,5.2,-2.0
Cc1ccc(S(=O)(=O)NNC(=O)c2ccc(NC(=O)C3CC3)cc2)cc1,-0.1,-0.8,-4.7,-5.1,-7.6,111.4*
CC1(C)COCN1S(=O)(=O)c1ccc(C(=O)Nc2nnc(-c3ccc(Cl)s3)o2)cc1,-0.2,/,/,/,/,78.6*
CCOc1ccc2nc(SCC(=O)c3ccc(O)cc3O)sc2c1,0.8,-7.2,8.5*,-6.1,/,4.3
Oc1c(CN2CCN(c3ccccc3)CC2)cc(Br)c2cccnc12,-0.1,-5.8,-2.9,9.1,/,101.6*
C#CCNC(=O)c1cc2cccnc2nc1N,/,-5.6,/,/,/,/
CCCCCCSc1cc(-c2nc3cnccn3c2NCc2ccccc2)ccc1OC,0.8*,/,-0.8,6.8,-13.0,3.8
CCCc1nn(C)c(C(=O)Nc2ccc3ccccc3c2)c1Cl,0.3,-2.0,9.4*,13.5,/,44.4
COc1ccc(C(=O)n2nc(-c3ccco3)nc2SC)cc1OC,-0.1,0.8,-1.6,3.1,-19.8,3.0
O=C(NCCN1C(=O)S/C(=C\c2ccc(Cl)c(Cl)c2)C1=O)c1cnccn1,0.5,-0.3,1.2,6.5,/,2.2
O=C1CS/C(=N\C(=O)N2c3ccccc3Sc3ccccc32)N1,0.0,-6.1,-1.2,2.4,/,95.2*
C(C#CCCCCCCCCC[n+]1ccccc1)#CCCCCCCCCC[n+]1ccccc1,0.4,/,4.0,7.4,-4.5,110.1*
C/C(=N\NS(=O)(=O)c1ccc(Br)cc1)c1ccncc1,-0.1,0.0,-1.4,4.9,-4.9,-1.6
O=C(Nc1nc(-c2ccc(S(=O)(=O)N3CCCCCC3)cc2)cs1)c1cccs1,0.3,-1.9,2.9,4.5,50.9*,7.7
COc1ccc(CCNC(=O)COC(=O)/C=C/c2ccc(OCC#N)c(OC)c2)cc1OC,0.0,-0.9,-1.8,18.2,/,40.5
CC(=O)Nc1ccc(NC(=O)CN(c2ccc(C34CC5CC(CC(C5)C3)C4)cc2)S(C)(=O)=O)cc1,0.0,1.8,11.4*,9.5,/,-9.7
O=C(NCCCn1ccnc1)c1sc2cc([N+](=O)[O-])ccc2c1Cl,/,-5.8,-2.3,-3.2,-5.1,/
CCC(=O)N1c2ccc(S(=O)(=O)CCC(=O)N3CCn4c3nc3ccccc34)cc2CC1C (configuration not stated),0.3,-2.0,2.0,-3.6,-23.0,80.6*
COC(=O)C1=C(C)N(Cc2cccc(C(F)(F)F)c2)C(=NCc2cccc(C(F)(F)F)c2)NC1c1ccc(Cl)cc1 (configuration not stated),/,-6.1,/,/,/,/
COc1cc2c(cc1NC(=O)CSc1nnnn1-c1ccccc1)oc1ccccc12,-0.1,-0.8,36.9*,10.2,/,5.7
O=[N+]([O-])c1ccc(Sc2nc3ccccc3o2)c([N+](=O)[O-])c1,0.4,-1.4,-4.2,16.7,/,93.2*
Cc1ccc(S(=O)(=O)NC(=O)NC2=NC(C)(C)N(c3ccc(Cl)c(Cl)c3)C(N)=N2)cc1,/,-0.1,/,/,/,/
O=C(CC1SCCNC1=O)NCc1ccccc1 (configuration not stated),/,-4.8,0.0,1.8,-1.9,/
CCCC1OC2CC3C4CCC5=CC(=O)C=CC5(C)C4C(O)CC3(C)C2(C(=O)O)O1 (configuration not stated),-0.1,-9.6,-0.6,0.5,34.0,0.7
Cc1ccsc1CN(C)C(=O)C(NC(=O)c1cccc(S(=O)(=O)N2CCOCC2)c1)C(C)C (configuration not stated),-0.1,-3.6,-2.7,0.6,-1.6,/
SMILES,Efflux pump mplx,GalR3 antag,MC4R barr agon,MC4R antagonist,H9c2 TAG inh,Calb FLC
COC(=O)c1cn(CC(=O)NC2CCCCC2)c2ccccc12,0.0,-1.4,2.2,6.0,4.8,100.0*
C[C@H](NC(=O)c1[nH]cnc1C(=O)Nc1ccccc1)c1ccccc1,0.1,-6.1,2.4,3.5,7.8,/
Cn1nc(C(C)(C)C)cc1C(=O)N1CCCCC1c1cc(C(=O)Nc2ccc(F)c(Cl)c2)no1 (configuration not stated),/,-7.0,-4.1,7.4,13.4,/
NC1=C(Cl)C(=O)c2ccccc2C1=O,/,-4.9,0.5,-32.9,65.9*,/
CCCCCCCN1C(Nc2ccccc2)=NC[C@@H]1Cc1ccccc1,0.0,-9.7,0.0,2.1,16.0,83.7*
CN(C)S(=O)(=O)c1cccc(NC(=S)N/N=C/c2ccc(O)c(O)c2O)c1,/,-6.7,-1.1,12.3,4.4,76.7*
